Format in all cases: functional
Assay [1] relates to Rattus norvegicus. Nature of the assay: Reduction in paw swelling at 100 mg/kg po dose in rat using adjuvant arthritis test; value is +10 indicates exacerbation of paw swelling.
The subject of assay [2] is Rattus norvegicus. Nature of the assay: Reduction in paw swelling at 100 mg/kg po dose in rat using adjuvant arthritis test.
The species entered for assay [3] is Rattus norvegicus. The assay can be described thus: (§1) Potency relative to [2-(2,4-Dichloro-phenoxy)-phenyl]-acetic acid in rat adjuvant arthritis test.
Assay [4] deals with Rattus norvegicus. Nature of the assay: Reduction in paw swelling at 100 mg/kg po dose in rat using adjuvant arthritis test; value is +23 indicates exacerbation of paw swelling.
Assay [5] has as its system Rattus norvegicus. Nature of the assay: Reduction in paw swelling at 100 mg/kg po dose in rat using adjuvant arthritis test; value is +8 indicates exacerbation of paw swelling.
The test system of assay [6] is Rattus norvegicus. The assay can be described thus: Reduction in paw swelling at 100 mg/kg po dose in rat using adjuvant arthritis test; value is +14 indicates exacerbation of paw swelling.
The species named for assay [7] is Rattus norvegicus. The assay can be described thus: Minimum ulcerogenic dose(MUD) of the compound.
Assay [8] is filed under the species Rattus norvegicus. The assay can be described thus: Minimum ulcerogenic dose(MUD) of the compound;Value ranges from (400-800).
For assay [9], the system named is Rattus norvegicus. The assay can be described thus: Reduction in paw swelling at 100 mg/kg po dose in rat using adjuvant arthritis test; value is +6 indicates exacerbation of paw swelling.
In assay [10] the test system is Rattus norvegicus. The assay can be described thus: Reduction in paw swelling at 100 mg/kg po dose in rat using adjuvant arthritis test; value is +12 indicates exacerbation of paw swelling.
The test system of assay [11] is Rattus norvegicus. The assay can be described thus: Reduction in paw swelling at 100 mg/kg po dose in rat using adjuvant arthritis test; value is +9 indicates exacerbation of paw swelling.
The species named for assay [12] is Rattus norvegicus. The description is as §1. Summed up: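 Established (therapeutic) adjuvant arthritis test in rats: the drug was given after arthritis had fully developed. Relative potency against the reference standard was derived from a three-dose-level assay based on paw volume changes.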
This is another data set of the same source.

In assay [13] the test system is Rattus norvegicus. Nature of the assay: Reduction in paw swelling at 100 mg/kg po dose in rat using adjuvant arthritis test; value is +1 indicates exacerbation of paw swelling.
Assay [14] has as its system Rattus norvegicus. Nature of the assay: Reduction in paw swelling at 100 mg/kg po dose in rat using adjuvant arthritis test; value is +3 indicates exacerbation of paw swelling.
Assay [15] concerns Rattus norvegicus. The assay can be described thus: Reduction in paw swelling at 100 mg/kg po dose in rat using adjuvant arthritis test; value is +7 indicates exacerbation of paw swelling.
Assay [16] deals with Rattus norvegicus. Nature of the assay: Reduction in paw swelling at 100 mg/kg po dose in rat using adjuvant arthritis test; value is +4 indicates exacerbation of paw swelling.
Assay [17] concerns Rattus norvegicus. The assay can be described thus: Reduction in paw swelling at 100 mg/kg po dose in rat using adjuvant arthritis test; value is +13 indicates exacerbation of paw swelling.
For assay [18], the system named is Rattus norvegicus. The assay can be described thus: Reduction in paw swelling at 100 mg/kg po dose in rat using adjuvant arthritis test; value is +5 indicates exacerbation of paw swelling.
Assay [19] relates to Rattus norvegicus. Nature of the assay: Reduction in paw swelling at 100 mg/kg po dose in rat using adjuvant arthritis test; value is +20 indicates exacerbation of paw swelling.
The test system of assay [20] is Rattus norvegicus. Nature of the assay: Reduction in paw swelling at 100 mg/kg po dose in rat using adjuvant arthritis test; value is +2 indicates exacerbation of paw swelling.

We go through 28 molecules from ChEMBL document CHEMBL1122319, “Substituted (2-phenoxyphenyl)acetic acids with antiinflammatory activity. 1” (J Med Chem, 1983).

A value given as a limit tells only on which side of the number the result lay.

As to `COc1cccc(Oc2ccc(C)cc2CC(=O)O)c1`, the Reduction in the assay with Rattus norvegicus [1] came to 10.

Turning to `CCc1cc(Cl)ccc1Oc1ccc(C)cc1CC(=O)O`, the Reduction in the assay on Rattus norvegicus [2] is recorded as 17. In addition, the Relative potency in the assay listed under Rattus norvegicus [3] was 0.4.

As for `Cc1ccc(Oc2c(Cl)cccc2CC(=O)O)c(Cl)c1`, in the assay with Rattus norvegicus [4], the Reduction was found to be 23.

`CCCCc1ccc(Oc2ccc(C)cc2CC(=O)O)c(Cl)c1`: in the assay with Rattus norvegicus [2], the Reduction is 25. Moreover, the Relative potency in the assay listed under Rattus norvegicus [3] was 0.9.

Turning to `CCCCc1ccc(Oc2ccc(C)cc2Cl)c(CC(=O)O)c1`, the Reduction with Rattus norvegicus [5] came out at 8.

For the molecule `Cc1ccc(Oc2cc(C)c(C)cc2CC(=O)O)c(Cl)c1`, in the assay on Rattus norvegicus [6], the Reduction amounted to 14.

Regarding `CCc1ccc(Oc2ccc(C)cc2CC(=O)O)c(Cl)c1`, in the assay with Rattus norvegicus [2], the Reduction is 40. In the assay listed under Rattus norvegicus [7], the MUD was >800 mg/kg. In the assay listed under Rattus norvegicus [3], the Relative potency was 1.1.

On to `Cc1ccc(Oc2ccc(C(C)(C)C)cc2Cl)c(CC(=O)O)c1`, for which the Reduction with Rattus norvegicus [2] was 34. Moreover, the MUD in the assay filed under Rattus norvegicus [7] was >500 mg/kg. Besides, in the assay filed under Rattus norvegicus [3], the Relative potency is 1.6.

Turning to `CCC(C)c1ccc(Oc2ccc(C)cc2CC(=O)O)c(Cl)c1` (stereo unspecified), in the assay filed under Rattus norvegicus [8], the MUD was determined as 800 mg/kg. The Reduction with Rattus norvegicus [2] is 42. In the assay listed under Rattus norvegicus [3], the Relative potency stood at 3.

With `COc1ccc(Oc2ccc(C)cc2Cl)c(CC(=O)O)c1`, the Reduction in the assay on Rattus norvegicus [9] is on record as 6.

Consider `COc1cc(Oc2ccc(C)cc2Cl)c(CC(=O)O)cc1C`, for which the Reduction in the assay on Rattus norvegicus [10] amounted to 12.

For the molecule `Cc1ccc(Oc2cccc(O)c2CC(=O)O)c(Cl)c1`, the Reduction in the assay with Rattus norvegicus [11] is reported as 9.

Take `O=C(Cc1ccccc1Oc1ccc(Cl)cc1Cl)NO`: in the assay listed under Rattus norvegicus [12], the Relative potency was determined as 1. Besides, the Reduction in the assay with Rattus norvegicus [2] amounted to 28%.

`Cc1ccc(Oc2cc(C)ccc2CC(=O)O)c(Cl)c1`: the Reduction in the assay with Rattus norvegicus [13] amounted to 1.

For `Cc1ccc(Oc2cc(C(F)(F)F)cc(C(F)(F)F)c2)c(CC(=O)O)c1`, the Reduction in the assay on Rattus norvegicus [1] is 10.

For `Cc1ccc(Oc2cc(C)c(Cl)cc2CC(=O)O)c(Cl)c1`, the Reduction in the assay with Rattus norvegicus [6] stood at 14.

In the case of `Cc1ccc(Oc2cccc(O)c2)c(CC(=O)O)c1`, the Reduction in the assay on Rattus norvegicus [14] came to 3.

Regarding `COc1ccc(CC(=O)O)c(Oc2ccc(C)cc2Cl)c1`, the Reduction with Rattus norvegicus [6] came to 14.

For the molecule `Cc1ccc(Oc2cc(Cl)c(C)cc2CC(=O)O)c(Cl)c1`, in the assay with Rattus norvegicus [15], the Reduction is 7.

`Nc1cc(Cl)ccc1Oc1ccccc1CC(=O)O`: the Reduction in the assay on Rattus norvegicus [16] was determined as 4.

Take `CCCCCCCCCCCCc1ccc(Oc2ccc(C)cc2CC(=O)O)c(Cl)c1`: in the assay on Rattus norvegicus [2], the Reduction worked out at 26%. The Relative potency in the assay listed under Rattus norvegicus [3] was determined as 0.3.

`O=C(O)/C=C/c1ccccc1Oc1ccc(Cl)cc1Cl`: the Reduction in the assay on Rattus norvegicus [5] is recorded as 8.

Take `CCc1ccc(Oc2ccc(C)cc2Cl)c(CC(=O)O)c1`: the Reduction with Rattus norvegicus [17] was 13.

As for `Cc1ccc(Oc2cc(C)c(C)cc2Cl)c(CC(=O)O)c1`, in the assay on Rattus norvegicus [2], the Reduction is listed as 46. Also, the Relative potency in the assay filed under Rattus norvegicus [3] amounted to 0.4.

With `Nc1ccc(Oc2ccccc2CC(=O)O)c(Cl)c1`, the Reduction with Rattus norvegicus [18] worked out at 5.

On to `Cc1ccc(Oc2cc(O)ccc2CC(=O)O)c(Cl)c1`, for which, in the assay on Rattus norvegicus [19], the Reduction turned out to be 20.

On to `Cc1ccc(Oc2ccc(C3CCCCC3)cc2Cl)c(CC(=O)O)c1`, for which the Reduction in the assay with Rattus norvegicus [20] is 2.

In the assay filed under Rattus norvegicus [8], `O=C(O)Cc1ccccc1Oc1ccc(Cl)cc1Cl` [FENCLOFENAC] had an MUD of 800 mg/kg. Besides, the Reduction with Rattus norvegicus [2] was determined as 36. For the same molecule, in the assay filed under Rattus norvegicus [3], the Relative potency came to 1.
